In ChEMBL document CHEMBL4316645, “Phenolic C-Glycosides and Aglycones from Marine-Derived Aspergillus sp. and Their Anti-Inflammatory Activities” (J Nat Prod, 2019):
Activity calls are given as the source filed them. No cut-off for these calls is given here.

What was measured:
RAW264.7 [1] = assay: Inhibition of LPS-induced nitric oxide production in mouse RAW264.7 cells preincubated for 2 hrs followed by LPS-stimulation and measured after 12 hrs by Griess assay; assay type: functional, cell-based
Summary of the method: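 RAW264.7 cells seeded at 2 × 10^5 cells/well and preincubated 24 h, then treated 2 h with test compounds from 40 to 0.5 μM, then stimulated with LPS (1 μg/mL) for 12 h. Supernatant spun at 16 000 rpm for 20 min, mixed with Griess reagent (0.1% naphthyl ethylenediamine dihydrochloride, 1% sulfanilamide, 2% phosphoric acid) for 10 min at rt, read at 540 nm. Means of three independent experiments.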

[2] = biological target: Transcription factor p65 (Mus musculus) (UniProt Q04207); assay: Inhibition of NFkappaB p65 nuclear translocation in LPS-stimulated mouse RAW264.7 cells at 5 to 10 uM preincubated for 2 hrs followed by LPS-stimulation and measured after 12 hrs by DAPI staining based fluorescence microscopic analysis; assay type: cell-based
Summary of the method: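 Cells were fixed in 4% paraformaldehyde for 20 min and permeabilized with 0.2% Triton X-100 for 30 min. After 5% BSA block for 1 h, they were given anti-p65 primary overnight at 4 °C, then Alexa Fluor 594 secondary (1:500) for 1 h at rt. DAPI (5 μg/mL) was applied 30 min at 37 °C. Imaging used fluorescence microscopy, ex/em 590/617 nm for p65 and 360/450 nm for DAPI.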

RAW264.7 [3] = assay: Antiinflammatory activity in mouse RAW264.7 cells assessed as inhibition of LPS-induced IL-6 production preincubated for 2 hrs followed by LPS-stimulation and measured after 12 hrs by ELISA; assay type: functional, cell-based
Summary of the method: (§1)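 Cells seeded at 2 × 10^5 cells/well and preincubated 24 h. They were pretreated 2 h with compound, then given LPS (1 μg/mL) for 12 h. IL-1β and IL-6 in the culture medium were measured by ELISA. Data are mean ± SD (n = 3), analysed by one-way ANOVA with Tukey's test against the LPS-only group.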

RAW264.7 [4] = assay: Antiinflammatory activity in mouse RAW264.7 cells assessed as inhibition of LPS-induced COX2 expression at 5 to 10 uM preincubated for 2 hrs followed by LPS-stimulation and measured after 12 hrs by Western blot analysis; assay type: functional, cell-based
Summary of the method: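 After 2 h compound pretreatment and 12 h LPS (1 μg/mL), cells were lysed in 20 mM Tris HCl pH 7.4 with protease inhibitors, and protein was quantified. Lysates were run on SDS-PAGE, transferred to PVDF, and blocked in PBS/0.1% Tween 20/5% skim milk for 1 h at rt. Blots were probed overnight at 4 °C for COX-2 and β-actin, developed by chemiluminescence, and bands quantified by densitometry. Mean ± SD, n = 3.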

RAW264.7 [5] = assay: Antiinflammatory activity in mouse RAW264.7 cells assessed as inhibition of LPS-induced IL-1beta production preincubated for 2 hrs followed by LPS-stimulation and measured after 12 hrs by ELISA; assay type: functional, cell-based; summary of the method: as §1

Chain of Transcription factor p65 (Mus musculus) (Q04207 whole entry): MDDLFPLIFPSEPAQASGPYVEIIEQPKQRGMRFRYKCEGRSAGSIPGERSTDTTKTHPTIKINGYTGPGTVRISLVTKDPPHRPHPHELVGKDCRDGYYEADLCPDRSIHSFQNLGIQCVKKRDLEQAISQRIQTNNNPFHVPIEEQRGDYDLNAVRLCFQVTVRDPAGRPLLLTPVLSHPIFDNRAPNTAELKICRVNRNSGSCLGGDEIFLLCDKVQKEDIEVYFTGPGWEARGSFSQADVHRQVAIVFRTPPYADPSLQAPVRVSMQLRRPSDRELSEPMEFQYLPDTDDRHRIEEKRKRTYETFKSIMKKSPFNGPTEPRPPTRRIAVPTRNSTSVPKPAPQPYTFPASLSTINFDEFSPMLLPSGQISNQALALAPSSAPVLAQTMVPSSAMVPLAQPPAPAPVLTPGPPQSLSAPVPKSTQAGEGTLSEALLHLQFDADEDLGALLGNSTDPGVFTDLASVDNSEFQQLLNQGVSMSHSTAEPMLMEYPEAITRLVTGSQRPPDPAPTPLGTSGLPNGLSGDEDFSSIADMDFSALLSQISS

In the case of `CCC/C=C/C=C/CCc1cc(O)c([C@@H]2O[C@H](CO)[C@@H](O)[C@H](O)[C@H]2O)c(O)c1`, the IC50 (RAW264.7 [1]) is reported as > 40 µM.
Compound `CCC/C=C/C=C/CCc1cc(O)c([C@@H]2O[C@H](CO)[C@@H](O)[C@H](O)[C@H]2O)c(O)c1C(=O)OCC` has an IC50 (RAW264.7 [1]) of 15 µM.
Compound `CCC/C=C/C=C/C1Cc2cc(O)cc(O)c2C(=O)O1` (configuration not stated) has an IC50 (RAW264.7 [1]) of 17 µM.
For `CCC/C=C/C=C\CCc1cc(O)cc(O)c1`, the IC50 (RAW264.7 [1]) was 28 µM.
In the case of `CCC/C=C/C=C/CCc1cc(O)cc(O)c1`, the inhibition [2] is reported as “Active”, the inhibition (RAW264.7 [3]) is reported as “Dose-dependent effect” and the inhibition (RAW264.7 [4]) is reported as “Active”. For the same compound, the IC50 (RAW264.7 [1]) was 6 µM and the inhibition (RAW264.7 [5]) was “Dose-dependent effect”.
`CCC/C=C/C=C/CCc1cc(O)c([C@@H]2O[C@H](CO)[C@@H](O)[C@H](O)[C@H]2O)c(O)c1C(=O)OC` was tested, and the IC50 (RAW264.7 [1]) was > 40 µM.
With `CCC/C=C/C=C/CCc1cc(O)cc(O)c1C(=O)O` the IC50 (RAW264.7 [1]) was 9.9 µM.
With `CCC/C=C/C=C\CCc1cc(O)c([C@@H]2O[C@H](CO)[C@@H](O)[C@H](O)[C@H]2O)c(O)c1` the IC50 (RAW264.7 [1]) was > 40 µM.
Compound `CCC/C=C\C=C\CCc1cc(O)c([C@@H]2O[C@H](CO)[C@@H](O)[C@H](O)[C@H]2O)c(O)c1` has an IC50 (RAW264.7 [1]) of 30 µM.
For `CC/C=C/C=C/CCc1cc(O)c([C@@H]2O[C@H](CO)[C@@H](O)[C@H](O)[C@H]2O)c(O)c1C(=O)OC`, the IC50 (RAW264.7 [1]) was 19 µM.
With `CCC/C=C/C=C\CCc1cc(O)c([C@@H]2O[C@H](CO)[C@@H](O)[C@H](O)[C@H]2O)c(O)c1C(=O)OC` the IC50 (RAW264.7 [1]) was > 40 µM.
For `CCC/C=C\C=C\CCc1cc(O)c([C@@H]2O[C@H](CO)[C@@H](O)[C@H](O)[C@H]2O)c(O)c1C(=O)OC`, the IC50 (RAW264.7 [1]) was 14 µM.
For `C/C=C/C=C/CCc1cc(O)c([C@@H]2O[C@H](CO)[C@@H](O)[C@H](O)[C@H]2O)c(O)c1C(=O)OC`, the IC50 (RAW264.7 [1]) was > 40 µM.
